Consider 13 molecules from ChEMBL document CHEMBL2034907, “Indiosides G-K: steroidal glycosides with cytotoxic and anti-inflammatory activities from Solanum violaceum” (J Nat Prod, 2012).

Data set [1] concerns A549. Put plainly: Cytotoxicity against human A549 cells by MTT assay. The data set is classed as functional, cell-based. (In general: Formazan colour is commonly taken as a measure of viable cells.)
Data set [2] relates to MCF7. Put plainly: Cytotoxicity against human MCF7 cells by MTT assay. The data set is classed as functional, cell-based.
Data set [3] is described as follows: Cytotoxicity against human neutrophils assessed as increase in LDH level relative to control. Conditions: neutrophil. The data set is classed as cell-based. Put shortly: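 Lysed-cell reference made with 0.1% Triton X-100, 30 min at 37 °C. LDH in the cell-free medium was measured with a commercial kit. Result given as a percentage of total LDH release.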
For data set [4], the system named is Ca9-22. Nature of the data set: Cytotoxicity against human Ca9-22 cells by MTT assay. The data set is classed as functional, cell-based.
Data set [5] concerns HepG2. Nature of the data set: Cytotoxicity against human HepG2 cells by MTT assay. The data set is classed as functional, cell-based.
A short description of data set [6]: Antiinflammatory activity in human neutrophils assessed as inhibition of FMLP/CB-induced elastase release incubated for 5 mins prior to FMLP/CB-challenge by spectrophotometry. The data set is classed as functional, cell-based. To be noted: Neutrophil. Put shortly: (§1)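 Neutrophils isolated from human blood by dextran sedimentation and Ficoll centrifugation, used at 6 × 10^5/mL with MeO-Suc-Ala-Ala-Pro-Val-p-nitroanilide (100 μM). Equilibrated 2 min at 37 °C, compound added for 5 min, then activated with fMLP (100 nM)/CB (0.5 μg/mL). Absorbance at 405 nm monitored continuously. Initial elastase release rate expressed as % of the fMLP/CB-activated DMSO control. PMSF positive control; mean ± SEM, n = 3.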

Data set [7] can be described thus: Antiinflammatory activity in human neutrophils assessed as inhibition of FMLP/CB-induced superoxide anion generation incubated for 5 mins prior to FMLP/CB-challenge measured after 10 mins by spectrophotometry. The data set is classed as functional, cell-based. To be noted: Neutrophil. Put shortly: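 Neutrophils isolated by dextran sedimentation and Ficoll centrifugation. Cells were given 0.5 mg/mL ferricytochrome c and 1 mM Ca2+ and equilibrated at 37 °C for 2 min. They were then exposed to drug for 5 min and to cytochalasin B (1 μg/mL) for 3 min, then activated with fMLP (100 nM) for 10 min. Read-out was SOD-inhibitable ferricytochrome c reduction at 550 nm, monitored continuously. Mean ± SEM, n = 3.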

In data set [8] the test system is Neutrophil. Put plainly: Ratio of PMSF IC50 to compound IC50 for antiinflammatory activity assessed as inhibition of elastase release in human neutrophils. The data set is classed as functional.
Data set [9] can be described thus: Cytotoxicity against human Hep3B cells by MTT assay. The data set is classed as functional, cell-based, Hep 3B2.
Data set [10] relates to MDA-MB-231. Nature of the data set: Cytotoxicity against human MDA-MB-231 cells by MTT assay. The data set is classed as functional, cell-based.
A short description of data set [11]: Antiinflammatory activity in human neutrophils assessed as inhibition of FMLP/CB-induced superoxide anion generation at 10 ug/mL incubated for 5 mins prior to FMLP/CB-challenge measured after 10 mins by spectrophotometry. The data set is classed as functional. To be noted: Neutrophil. Put shortly: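 Human neutrophils isolated by dextran sedimentation and Ficoll centrifugation, supplemented with ferricytochrome c (0.5 mg/mL) and Ca2+ (1 mM). Equilibrated 2 min at 37 °C, compound added for 5 min, then cytochalasin B (1 μg/mL) for 3 min, then fMLP (100 nM) for 10 min. SOD-inhibitable ferricytochrome c reduction followed at 550 nm with stirring. Expressed as % of fMLP/CB-activated response. DPI positive control; mean ± SEM, n = 3.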

Data set [12] in a line: Antiinflammatory activity in human neutrophils assessed as inhibition of FMLP/CB-induced elastase release at 10 ug/mL incubated for 5 mins prior to FMLP/CB-challenge by spectrophotometry. The data set is classed as functional. To be noted: Neutrophil. Put shortly: as §1

SMILES strings stand for the structures. Converted amounts (≈) assume the structure as drawn. Bounds are passed on as bounds.

On to `C[C@H]1CC[C@@]2(OC1)O[C@H]1C[C@H]3[C@@H]4CC=C5C[C@@H](O[C@@H]6O[C@H](CO)[C@@H](O[C@@H]7O[C@@H](C)[C@H](O)[C@@H](O)[C@H]7O)[C@H](O)[C@H]6O[C@@H]6O[C@@H](C)[C@H](O)[C@@H](O)[C@H]6O)CC[C@]5(C)[C@H]4CC[C@]3(C)[C@H]1[C@@H]2C`, for which the IC50 (commonly the midpoint of a concentration-inhibition curve) was 4.09 µg/mL (≈ 4.71 µM) in [1]; 8.84 µg/mL (≈ 10.2 µM) in data set [2]; 3.77 µg/mL (≈ 4.34 µM) in data set [4]; 6.44 µg/mL (≈ 7.41 µM) in data set [5]; 4.04 µg/mL (≈ 4.65 µM) in data set [6]; 1.62 µg/mL (≈ 1.86 µM) in data set [7]. Besides, the half-maximal inhibitory concentration (IC50) came to 2.87 µg/mL (≈ 3.3 µM) in data set [9] and 5.84 µg/mL (≈ 6.72 µM) in data set [10]. For the same molecule, the Activity result in data set [3] is given as “Toxic”. For the same molecule, in data set [8], the “Ratio IC50” value is on record as 5.

`C[C@H]1CC[C@]2(OC1)O[C@H]1C[C@H]3[C@@H]4CC=C5C[C@@H](O[C@@H]6O[C@H](CO)[C@@H](O[C@@H]7O[C@@H](C)[C@H](O)[C@@H](O)[C@H]7O)[C@H](O)[C@H]6O[C@@H]6O[C@@H](C)[C@H](O)[C@@H](O)[C@H]6O)CC[C@]5(C)[C@H]4CC[C@]3(C)[C@H]1[C@H]2C` [BORASSOSIDE E]: the half-inhibitory concentration (IC50) is 2.34 µg/mL (≈ 2.69 µM) in [1]; 2.61 µg/mL (≈ 3 µM) in [2]; 2.33 µg/mL (≈ 2.68 µM) in data set [4]; 1.83 µg/mL (≈ 2.11 µM) in [5]; 111 µg/mL (≈ 128 µM) in data set [6]; 0.62 µg/mL (≈ 0.713 µM) in data set [7]. For the same molecule, the concentration for half-maximal inhibition (IC50) came out at 2.03 µg/mL (≈ 2.34 µM) in data set [9] and 2.75 µg/mL (≈ 3.16 µM) in [10]. The Activity result in data set [3] is reported as “Toxic”.

In the case of `C[C@H]1CC[C@]2(OC1)O[C@H]1C[C@H]3[C@@H]4CC=C5C[C@@H](O[C@@H]6O[C@H](CO)[C@@H](O)[C@H](O)[C@H]6O[C@@H]6O[C@@H](C)[C@H](O)[C@@H](O)[C@H]6O)CC[C@]5(C)[C@H]4CC[C@]3(C)[C@H]1[C@H]2C`, the 50% inhibitory concentration (IC50) was found to be 3.09 µg/mL (≈ 4.27 µM) in data set [1]; 4.78 µg/mL (≈ 6.61 µM) in data set [2]; 2.95 µg/mL (≈ 4.08 µM) in [4]; 2.22 µg/mL (≈ 3.07 µM) in data set [5]; 2.95 µg/mL (≈ 4.08 µM) in [9]; 6.12 µg/mL (≈ 8.47 µM) in data set [10].

Consider `C/C(=C\CO)CC[C@@H]1[C@@]2(C)CC[C@H](O[C@@H]3O[C@H](CO)[C@@H](O)[C@H](O)[C@H]3O)C(C)(C)[C@@H]2CC[C@]1(C)O` [TRICALYSIOSIDE U], for which the IC50 in data set [1], in [2], in data set [4], in [5], in data set [9] and in data set [10] was greater than 20 µg/mL throughout.

On to `CC[C@H](CC[C@@H](C)[C@H]1CC[C@H]2[C@@H]3C(O)C=C4C[C@@H](O[C@@H]5O[C@H](CO)[C@@H](O)[C@H](O)[C@H]5O)CC[C@]4(C)[C@H]3CC[C@]12C)C(C)C` (some centres not stated), for which the half-inhibitory concentration (IC50) in data set [1], in data set [2], in data set [4], in [5], in data set [9] and in data set [10] was greater than 20 µg/mL each time.

On to `O=C(/C=C/c1ccc(O)cc1)NCCc1ccc(O)cc1` [N-P-COUMAROYL TYRAMINE], for which the inhibition (as a rule, the change of the read-out against control, counted positive when it falls) at 10 µg/mL was 23.2% in data set [11] and -0.17% in [12]. Also, the half-maximal inhibitory concentration (IC50) in [1] is 15.2 µg/mL (≈ 53.7 µM); in [2], greater than 20 µg/mL; in data set [4], 12.3 µg/mL (≈ 43.3 µM); in data set [5], 9.57 µg/mL (≈ 33.8 µM); in [9], 11.2 µg/mL (≈ 39.6 µM); in data set [10] it was greater than 20 µg/mL. Besides, the Activity result in data set [3] is recorded as “Non-toxic”.

In the case of `C[C@H]1CC[C@@]2(OC1)O[C@H]1C[C@H]3[C@@H]4CC=C5C[C@@H](O[C@@H]6O[C@H](CO)[C@@H](O)[C@H](O)[C@H]6O[C@@H]6O[C@@H](C)[C@H](O)[C@@H](O)[C@H]6O)CC[C@]5(C)[C@H]4CC[C@]3(C)[C@H]1[C@@H]2C`, the IC50 turned out to be 4.26 µg/mL (≈ 5.89 µM) in data set [1]; 5.84 µg/mL (≈ 8.08 µM) in [2]; 4.51 µg/mL (≈ 6.24 µM) in data set [4]; 6.48 µg/mL (≈ 8.96 µM) in data set [5]; 6.98 µg/mL (≈ 9.66 µM) in data set [9]; 7.25 µg/mL (≈ 10 µM) in data set [10].

Regarding `c1ccc2c(c1)[I+]c1ccccc1-2` [DIPHENYLENEIODONIUM], the half-maximal inhibitory concentration (IC50) in data set [7] amounted to 0.22 µg/mL.

On to `C[C@H]1CC[C@@]2(OC1)O[C@H]1C[C@H]3[C@@H]4CC[C@H]5C[C@@H](O[C@@H]6O[C@H](CO)[C@@H](O[C@@H]7O[C@@H](C)[C@H](O)[C@@H](O)[C@H]7O)[C@H](O)[C@H]6O[C@@H]6O[C@@H](C)[C@H](O)[C@@H](O)[C@H]6O)CC[C@]5(C)[C@H]4CC[C@]3(C)[C@H]1[C@@H]2C`, for which the IC50 in data set [1] amounted to 7.27 µg/mL (≈ 8.35 µM); in data set [2] it was 11.6 µg/mL (≈ 13.3 µM); in [4], 6.76 µg/mL (≈ 7.76 µM); in data set [5] it was 5.33 µg/mL (≈ 6.12 µM); in [7], 2.84 µg/mL (≈ 3.26 µM); in data set [9], 3.32 µg/mL (≈ 3.81 µM). Besides, in [10], 8.04 µg/mL (≈ 9.23 µM) corresponded to half-maximal inhibition (IC50). For the same molecule, the Activity result in [3] was “Toxic”. In data set [12], the inhibition at 10 µg/mL is 38.9%.

`O=S(=O)(F)Cc1ccccc1` [PHENYLMETHYLSULFONYLFLUORIDE]: in [6], the half-maximal inhibitory concentration (IC50) worked out at 22.8 µg/mL (≈ 131 µM).

`C[C@@H]1CC[C@]2(OC1)O[C@H]1C[C@H]3[C@@H]4CC=C5C[C@@H](O[C@@H]6O[C@H](CO)[C@@H](O[C@@H]7O[C@@H](C)[C@H](O)[C@@H](O)[C@H]7O)[C@H](O)[C@H]6O)CC[C@]5(C)[C@H]4CC[C@]3(C)[C@H]1[C@H]2C` [BORASSOSIDE D]: the half-maximal inhibitory concentration (IC50) in data set [1], in [2], in data set [4], in [5], in data set [9] and in [10] was greater than 20 µg/mL throughout.

Take `CC[C@H](CC[C@@H](C)[C@H]1CC[C@H]2[C@@H]3CC=C4C[C@@H](O[C@@H]5O[C@H](CO)[C@@H](O)[C@H](O)[C@H]5O)CC[C@]4(C)[C@H]3CC[C@]12C)C(C)C` [SITOGLUSIDE]: the inhibition at 10 µg/mL was determined as 24.9% in [11] and 1.58% in data set [12]. Besides, the half-inhibitory concentration (IC50) in data set [1], in data set [2], in data set [4], in [5], in data set [9] and in data set [10] was greater than 20 µg/mL in each case.

For the molecule `COc1cccc2c1C(=O)c1c(O)c3c(c(O)c1C2=O)C[C@@](O)(C(=O)CO)C[C@@H]3O[C@H]1C[C@H](N)[C@H](O)[C@H](C)O1` [DOXORUBICIN], the half-inhibitory concentration (IC50) in data set [1] worked out at 1.4 µg/mL (≈ 2.58 µM); in data set [2], 0.8 µg/mL (≈ 1.47 µM); in [4], 0.31 µg/mL (≈ 0.57 µM); in [9] it was 1.31 µg/mL (≈ 2.41 µM); in data set [10], 1.39 µg/mL (≈ 2.56 µM).
